Legend:
hERG (KCNH2) [1] = molecular target: T1, hERG (KCNH2) (Homo sapiens, UniProt Q12809); assay: Inhibition of human ERG expressed in CHO cells assessed as reduction in peak channel current at 0.3 uM by IonWork patch-clamp electrophysiology method relative to control; assay type: cell-based; conditions: CHO cells expressing human ERG
Plasmodium falciparum [2] = assay: (§1) Antiplasmodial activity against chloroquine-resistant asexual blood stage of Plasmodium falciparum K1 infected in human RBC assessed as reduction in [3H]hypoxanthine incorporation preincubated for 48 hrs followed by [3H]hypoxanthine addition measured after 24 hrs by liquid scintillation counting method; assay type: functional, organism-based
Method in brief: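 Asexual blood-stage P. falciparum K1 (multidrug resistant) screened by modified [3H]-hypoxanthine incorporation assay; IC50 as mean of n ≥ 2 assays, replicates differing above 3-fold excluded; chloroquine and artesunate controls.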

Plasmodium falciparum [3] = assay: as §1, with “chloroquine-sensitive” for “chloroquine-resistant”, “NF54” for “K1”; assay type: functional, organism-based
Method in brief: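 Asexual blood-stage P. falciparum NF54 assay, run as a modified [3H]-hypoxanthine incorporation assay. Values are the mean of n ≥ 2 assays; determinations differing more than 3-fold were excluded. Chloroquine and artesunate served as controls.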

[4] = Metabolic stability in Balb/c mouse liver microsomes assessed as parent compound remaining at 0.1 uM after 30 mins in presence of NADPH by LC-MS/MS analysis; conditions: liver microsomes
[5] = molecular target: Voltage-gated inwardly rectifying potassium channel KCNH2 (Homo sapiens, UniProt Q12809); assay: Inhibition of human ERG expressed in CHO cells assessed as reduction in peak channel current by IonWork patch-clamp electrophysiology method; assay type: cell-based
CHO = assay: Cytotoxicity against CHO cells after 48 hrs by MTT assay; assay type: cell-based; conditions: Cricetulus griseus
[6] = Half life in human liver microsomes at 0.1 uM in presence of NADPH by LC-MS/MS analysis; conditions: liver microsomes
[7] = Selectivity index, ratio of IC50 for CHO cells to IC50 for chloroquine-sensitive asexual blood stage of Plasmodium falciparum NF54 infected in human RBC; assay type: toxicity; conditions: Chinese hamster, read-out: Ratio IC50
Method in brief: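 Selectivity index taken as the ratio of the CHO-cell IC50 to the P. falciparum NF54 IC50.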

[8] = Resistance index, ratio of IC50 for chloroquine-resistant asexual blood stage of Plasmodium falciparum K1 infected in human RBC to IC50 for chloroquine-sensitive asexual blood stage of Plasmodium falciparum NF54 infected in human RBC; assay type: functional
[9] = Half life in Balb/c mouse liver microsomes at 0.1 uM in presence of NADPH by LC-MS/MS analysis; conditions: liver microsomes
Plasmodium berghei [10] = assay: Antimalarial activity against liver stage form of luciferase transfected Plasmodium berghei sporozoites infected in human HuH7 cells preincubated with host cells for 1 hr followed by plasmodial infection and measured after 48 hrs by bioluminescence method; assay type: functional, organism-based; conditions: Huh-7
Plasmodium falciparum [11] = assay: Antiplasmodial activity against chloroquine-sensitive final late stage of Plasmodium falciparum NF54-Mal8p1.16-GFP-Luc gametocytes after 24 hrs by BacTiter-Glo assay; assay type: functional, organism-based; conditions: NF54, 24 h
Method in brief: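 Late-stage PfNF54 gametocytes produced in vitro; gametocytocidal IC50 via luciferase reporter and ATP bioluminescence platforms; n=3 independent biological replicates in technical triplicates, ± S.E.M.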

[12] = Metabolic stability in human liver microsomes assessed as parent compound remaining at 0.1 uM after 30 mins in presence of NADPH by LC-MS/MS analysis; conditions: liver microsomes
hERG (KCNH2) [13] = molecular target: T1, hERG (KCNH2); assay: Inhibition of human ERG expressed in CHO cells assessed as reduction in peak channel current at 10 uM by IonWork patch-clamp electrophysiology method relative to control; assay type: cell-based; conditions: CHO cells expressing human ERG
Method in brief: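 hERG potassium channel profiled by IonWorks patch-clamp electrophysiology, with 10 μM as the highest concentration tested. Values are the mean of 3 results from experiments run as biological and technical triplicates.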

Hemozoin = assay: Inhibition of beta hematin formation after 5 hrs by NP40 detergent-based assay
Plasmodium berghei [14] = assay: Antimalarial activity against GFP-fused Plasmodium berghei ANKA infected in NMRI mouse assessed as host mean survival time at 30 mg/kg, po administered for 4 consecutive days; assay type: functional
Method in brief: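 NMRI mice infected intravenously with P. berghei; oral treatment at 4, 24, 48 and 72 h post-infection (4 x 50 mg/kg), vehicle to controls; reference drug 4 x 30 mg/kg orally on four consecutive days. Parasitemia compared with untreated controls; mean survival days recorded; cure if no parasitemia 30 days after treatment.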

T1 sequence (Q12809 whole entry): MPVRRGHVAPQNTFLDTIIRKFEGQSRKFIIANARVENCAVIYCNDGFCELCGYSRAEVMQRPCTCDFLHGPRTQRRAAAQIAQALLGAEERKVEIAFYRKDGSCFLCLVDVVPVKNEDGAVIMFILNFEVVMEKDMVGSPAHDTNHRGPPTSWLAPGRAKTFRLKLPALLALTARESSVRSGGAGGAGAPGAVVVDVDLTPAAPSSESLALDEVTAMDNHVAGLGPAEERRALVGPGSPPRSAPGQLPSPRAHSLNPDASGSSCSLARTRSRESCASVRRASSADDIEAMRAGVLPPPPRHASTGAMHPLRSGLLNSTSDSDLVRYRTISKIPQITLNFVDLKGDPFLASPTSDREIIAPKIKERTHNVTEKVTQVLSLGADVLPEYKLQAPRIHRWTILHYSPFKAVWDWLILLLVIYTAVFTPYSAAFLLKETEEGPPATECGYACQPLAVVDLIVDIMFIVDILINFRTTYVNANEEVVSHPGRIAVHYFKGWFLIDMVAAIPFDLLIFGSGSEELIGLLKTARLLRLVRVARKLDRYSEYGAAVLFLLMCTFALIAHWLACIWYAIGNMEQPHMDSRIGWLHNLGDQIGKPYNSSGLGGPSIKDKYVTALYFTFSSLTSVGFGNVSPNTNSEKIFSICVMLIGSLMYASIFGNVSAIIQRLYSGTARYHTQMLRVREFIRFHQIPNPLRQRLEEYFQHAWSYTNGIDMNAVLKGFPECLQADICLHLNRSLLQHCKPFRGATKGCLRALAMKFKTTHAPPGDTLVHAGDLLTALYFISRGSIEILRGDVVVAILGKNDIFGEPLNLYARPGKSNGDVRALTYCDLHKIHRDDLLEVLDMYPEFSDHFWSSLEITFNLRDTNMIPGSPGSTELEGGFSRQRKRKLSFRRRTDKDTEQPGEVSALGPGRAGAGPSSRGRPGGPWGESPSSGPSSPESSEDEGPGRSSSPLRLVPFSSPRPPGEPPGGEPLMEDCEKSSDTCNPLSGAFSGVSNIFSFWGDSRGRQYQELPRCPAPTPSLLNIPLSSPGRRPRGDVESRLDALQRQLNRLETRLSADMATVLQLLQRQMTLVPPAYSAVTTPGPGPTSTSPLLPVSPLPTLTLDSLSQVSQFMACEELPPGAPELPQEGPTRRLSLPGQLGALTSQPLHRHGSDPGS
Voltage-gated inwardly rectifying potassium channel KCNH2, sequence (Q12809 whole entry): as above

Row | SMILES | inhibition at 0.3 µM (hERG (KCNH2) [1]) | IC50 (Plasmodium falciparum [2]) | IC50 (Plasmodium falciparum [3]) | remaining at 0.5 h, 0.1 µM [4] | IC50 [5] | IC50 (CHO) | half-life at 0.1 µM [6] | selectivity ratio [7] | Ratio IC50 [8] | half-life at 0.1 µM [9] | IC50 (Plasmodium berghei [10]) | IC50 (Plasmodium falciparum [11]) | remaining at 0.5 h, 0.1 µM [12] | inhibition at 10 µM (hERG (KCNH2) [13]) | IC50 (Hemozoin) | MST (Plasmodium berghei [14])
1 | N#Cc1c(C(F)(F)F)cc(NCc2ccco2)n2c1nc1cc(Cl)c(Cl)cc12 | 6.82% | 230 nM | 440 nM | 66% | > 10000 nM | 4840 nM | > 2.5 h | 10 | 0.52 | 0.833 h | 60 nM | 2000 nM | 100% | < 40% |  | 
2 | N#Cc1c(C(F)(F)F)cc(NCc2ccc(OC(F)(F)F)cc2)n2c1nc1cc(Cl)c(Cl)cc12 |  |  | 440 nM | 82% |  | 5020 nM | > 2.5 h | 11 |  | 1.75 h | 190 nM | 210 nM | > 99% |  |  | 
3 | N#Cc1c(C(F)(F)F)cc(NCc2ccccn2)n2c1nc1cc(Cl)c(Cl)cc12 |  |  | 1420 nM | 31% |  | 750 nM | 1.05 h | 0.5 |  | 0.3 h |  | 2480 nM | 72% |  | 59000 nM | 
4 | N#Cc1c(C(F)(F)F)cc(NCc2ccc(OC(F)(F)F)cc2)n2c1nc1ccccc12 |  | 840 nM | 920 nM |  |  | > 222000 nM |  | > 241 | 0.91 |  | 480 nM |  |  |  |  | 
5 | CCN(CC)CCCC(C)Nc1ccnc2cc(Cl)ccc12 (stereo not drawn) [CHLOROQUINE] |  |  |  |  |  |  |  |  |  |  |  |  |  |  | 18000 nM | 21 days
6 | N#Cc1c(C(F)(F)F)cc(Nc2ccccc2OC(F)(F)F)n2c1nc1ccccc12 |  | 620 nM | 870 nM |  |  |  |  |  | 0.71 |  |  |  |  |  |  | 
7 | N#Cc1c(C(F)(F)F)cc(Nc2cccc(OC(F)(F)F)c2)n2c1nc1ccccc12 |  | 230 nM | 390 nM |  |  |  |  |  | 0.58 |  |  |  |  |  |  | 
8 | N#Cc1c(C(F)(F)F)cc(NCc2ccc(F)cc2)n2c1nc1ccccc12 |  | 890 nM | 1270 nM |  |  | 45000 nM |  | 35 | 0.7 |  | 890 nM |  |  |  |  | 
9 | N#Cc1c(C(F)(F)F)cc(NS(=O)(=O)c2ccc(OC(F)(F)F)cc2)n2c1nc1cc(Cl)c(Cl)cc12 |  | 5850 nM | 6730 nM |  |  |  |  |  | 0.87 |  |  |  |  |  | 78000 nM | 
10 | N#Cc1c(C(F)(F)F)cc(NCc2ccc(F)cc2)n2c1nc1cc(Cl)c(Cl)cc12 |  | 280 nM | 440 nM | 72% |  | 13000 nM | > 2.5 h | 30 | 0.64 | 1.05 h |  | 690 nM | 102% |  |  | 
11 | Cc1ccc(CNc2cc(C(F)(F)F)c(C#N)c3nc4ccccc4n23)cc1 |  |  | 1490 nM |  |  | 25000 nM |  | 17 |  |  |  |  |  |  |  | 
12 | CS(=O)(=O)c1ccc(CNc2cc(C(F)(F)F)c(C#N)c3nc4cc(Cl)c(Cl)cc4n23)cc1 |  | 5610 nM | 5340 nM |  |  |  |  |  | 1.05 |  |  |  |  |  | > 100000 nM | 

From ChEMBL document CHEMBL4371072, “Structure-Activity Relationship Studies and Plasmodium Life Cycle Profiling Identifies Pan-Active N-Aryl-3-trifluoromethyl Pyrido[1,2- a]benzimidazoles Which Are Efficacious in an in Vivo Mouse Model of Malaria” (J Med Chem, 2019)
